The text below walks through data of ChEMBL document CHEMBL5712901, “DOT1L inhibition blocks multiple myeloma cell proliferation by suppressing IRF4-MYC signaling” (2019).

The test system of assay [1] is RPMI-8226. Nature of the assay: Induction of cell cycle arrest in human RPMI-8226 cells assessed as decrease in accumulation of cells at S phase at 1 uM for 6 days. It counts as functional, cell-based. The settings on record: time 6.0 day. A digest of the protocol: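 Flow cytometric cell cycle analysis of RPMI-8226 and MM.1S cells treated with 1 μM DOT1L inhibitor or DMSO for 6 days. Sub-G1, G0-G1 and S phase populations scored. Summary is from 3 replications, mean ± SEM.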

In assay [2] the test system is RPMI-8226. Nature of the assay: Effect on human RPMI-8226 cells assessed as change in KLF2 mRNA level at 1 uM for 3 days by ChIP-qPCR analysis. The settings on record: time 3.0 day. Type of assay: functional, cell-based. A digest of the protocol:
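ChIP-qPCR for H3K79me2 at IRF4-MYC signaling genes after 1 μM inhibitor or DMSO for 3 days. Signal normalized to input DNA. An intergenic region 28 kb upstream of KLF2 served as negative control. Mean of 3 replications ± SEM.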

Assay [3] concerns MM1.S. Briefly: Upregulation of IFN in human MM1.S cells assessed as increase in IFIT1 gene at 1 uM for 6 days by qRT-PCR analysis. It counts as functional, cell-based. As to conditions: time 6.0 day. Background: Real-time PCR tracks product formation cycle by cycle.
The test system of assay [4] is RPMI-8226. Nature of the assay: Upregulation of IFN in human RPMI-8226 cells assessed as increase in IFITM1 gene at 1 uM for 6 days by qRT-PCR analysis. It counts as functional, cell-based. The settings on record: time 6.0 day.
For the next assay, the system named is KMS-12-PE. Nature of the assay: Antiproliferative activity against human KMS-12-PE cells treated upto 14 days with replacement of fresh medium containing drug every 3 to 4 days by cell counting kit-8 method. It counts as functional, cell-based. The settings on record: time <= 14.0 day. Summed up: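 Screen of histone methylation modifier inhibitors in 6-well plates at 3 × 10^4 to 1 × 10^5 cells/well. Drug at 1 μM or DMSO for up to 14 days, with medium and drug refreshed every 3-4 days. CCK-8 read on days 3-4 and 11-14. Values normalized to DMSO; mean of 5 replications ± SEM; unpaired two-sided t-test.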
For orientation: Tetrazolium dyes change colour on reduction, which living cells bring about.

The test system of assay [5] is RPMI-8226. Nature of the assay: Upregulation of CCDC74B gene in human RPMI-8226 cells at 1 uM for 6 days by. Type of assay: functional, cell-based. The settings on record: time 6.0 day.
The subject of assay [6] is RPMI-8226. Nature of the assay: Upregulation of CCR2 gene in human RPMI-8226 cells at 1 uM for 6 days by. It counts as functional, cell-based. As to conditions: time 6.0 day.
Assay [7] has as its system RPMI-8226. Nature of the assay: Upregulation of CXCL12 gene in human RPMI-8226 cells at 1 uM for 6 days by. Type of assay: functional, cell-based. As to conditions: time 6.0 day. A digest of the protocol: (§1)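 Human myeloma lines RPMI-8226 and MM.1S exposed to 1 μM DOT1L inhibitor, or DMSO, for 6 days. Whole-genome expression profiled on gene expression microarray.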

For assay [8], the system named is RPMI-8226. Briefly: Upregulation of ENC1 gene in human RPMI-8226 cells at 1 uM for 6 days by. Type of assay: functional, cell-based. The settings on record: time 6.0 day. Summed up:
as §1

The test system of assay [9] is RPMI-8226. Nature of the assay: Upregulation of FBXO2 gene in human RPMI-8226 cells at 1 uM for 6 days by. As to conditions: time 6.0 day. It counts as functional, cell-based. Summed up: as §1
Assay [10] deals with RPMI-8226. Nature of the assay: Upregulation of FNBP1 gene in human RPMI-8226 cells at 1 uM for 6 days by. Type of assay: functional, cell-based. The settings on record: time 6.0 day.
For assay [11], the system named is RPMI-8226. Briefly: Upregulation of GNAI1 gene in human RPMI-8226 cells at 1 uM for 6 days by. The settings on record: time 6.0 day. Type of assay: functional, cell-based. Summed up:
as §1

In assay [12] the test system is RPMI-8226. Nature of the assay: Upregulation of HLA-DPB1 gene in human RPMI-8226 cells at 1 uM for 6 days by. It counts as functional, cell-based. The settings on record: time 6.0 day.
In assay [13] the test system is RPMI-8226. Nature of the assay: Upregulation of ID2 gene in human RPMI-8226 cells at 1 uM for 6 days by. The settings on record: time 6.0 day. It counts as functional, cell-based.
For assay [14], the system named is RPMI-8226. Briefly: Upregulation of IFITM1 gene in human RPMI-8226 cells at 1 uM for 6 days by. Type of assay: functional, cell-based. The settings on record: time 6.0 day.
In assay [15] the test system is RPMI-8226. Nature of the assay: Upregulation of LAMB3 gene in human RPMI-8226 cells at 1 uM for 6 days by. Type of assay: functional, cell-based. The settings on record: time 6.0 day.
The test system of assay [16] is RPMI-8226. Briefly: Upregulation of MMP9 gene in human RPMI-8226 cells at 1 uM for 6 days by. Type of assay: functional, cell-based. As to conditions: time 6.0 day.
Assay [17] deals with RPMI-8226. Nature of the assay: Upregulation of MS4A4A gene in human RPMI-8226 cells at 1 uM for 6 days by. It counts as functional, cell-based. As to conditions: time 6.0 day.
Assay [18] concerns RPMI-8226. Briefly: Upregulation of NOG gene in human RPMI-8226 cells at 1 uM for 6 days by. Type of assay: functional, cell-based. The settings on record: time 6.0 day.
The subject of assay [19] is RPMI-8226. Briefly: Upregulation of PPP1R1C gene in human RPMI-8226 cells at 1 uM for 6 days by. Type of assay: functional, cell-based. The settings on record: time 6.0 day.
Assay [20] has as its system RPMI-8226. Briefly: Upregulation of PRRT2 gene in human RPMI-8226 cells at 1 uM for 6 days by. Type of assay: functional, cell-based. The settings on record: time 6.0 day.
The subject of assay [21] is RPMI-8226. Briefly: Upregulation of SLC9A9 gene in human RPMI-8226 cells at 1 uM for 6 days by. Type of assay: functional, cell-based. As to conditions: time 6.0 day.
Assay [22] deals with RPMI-8226. Nature of the assay: Upregulation of TP53I3 gene in human RPMI-8226 cells at 1 uM for 6 days by. The settings on record: time 6.0 day. Type of assay: functional, cell-based.
Assay [23] deals with RPMI-8226. Nature of the assay: Upregulation of XKR3 gene in human RPMI-8226 cells at 1 uM for 6 days by. It counts as functional, cell-based. As to conditions: time 6.0 day.
Assay [24] deals with RPMI-8226. Briefly: Upregulation of ZNF75D gene in human RPMI-8226 cells at 1 uM for 6 days by. It counts as functional, cell-based. As to conditions: time 6.0 day.
In assay [25] the test system is MM1.S. Briefly: Upregulation of ALPK1 gene in human MM1.S cells at 1 uM for 6 days by. As to conditions: time 6.0 day. It counts as functional, cell-based.
For assay [26], the system named is MM1.S. Briefly: Upregulation of AMY1C gene in human MM1.S cells at 1 uM for 6 days by. It counts as functional, cell-based. As to conditions: time 6.0 day.
Assay [27] deals with MM1.S. Briefly: Upregulation of APH1B gene in human MM1.S cells at 1 uM for 6 days by. It counts as functional, cell-based. The settings on record: time 6.0 day.
Assay [28] has as its system MM1.S. Nature of the assay: Upregulation of BCL6 gene in human MM1.S cells at 1 uM for 6 days by. The settings on record: time 6.0 day. It counts as functional, cell-based.
Assay [29] concerns MM1.S. Briefly: Upregulation of FCGR2B gene in human MM1.S cells at 1 uM for 6 days by. It counts as functional, cell-based. The settings on record: time 6.0 day. A digest of the protocol:
as §1

In assay [30] the test system is MM1.S. Nature of the assay: Upregulation of HLA-DRB1 gene in human MM1.S cells at 1 uM for 6 days by. Type of assay: functional, cell-based. As to conditions: time 6.0 day.
The test system of assay [31] is MM1.S. Briefly: Upregulation of LRRC56 gene in human MM1.S cells at 1 uM for 6 days by. Type of assay: functional, cell-based. As to conditions: time 6.0 day.
For assay [32], the system named is MM1.S. Briefly: Upregulation of MYO1F gene in human MM1.S cells at 1 uM for 6 days by. It counts as functional, cell-based. As to conditions: time 6.0 day.
The test system of assay [33] is MM1.S. Nature of the assay: Upregulation of NOG gene in human MM1.S cells at 1 uM for 6 days by. As to conditions: time 6.0 day. Type of assay: functional, cell-based.
Assay [34] deals with MM1.S. Nature of the assay: Upregulation of NRIP1 gene in human MM1.S cells at 1 uM for 6 days by. Type of assay: functional, cell-based. The settings on record: time 6.0 day.
In assay [35] the test system is MM1.S. Nature of the assay: Upregulation of POPDC2 gene in human MM1.S cells at 1 uM for 6 days by. Type of assay: functional, cell-based. As to conditions: time 6.0 day.
Assay [36] concerns MM1.S. Briefly: Upregulation of RAPGEF2 gene in human MM1.S cells at 1 uM for 6 days by. Type of assay: functional, cell-based. As to conditions: time 6.0 day.
In assay [37] the test system is MM1.S. Briefly: Upregulation of SAP30L gene in human MM1.S cells at 1 uM for 6 days by. Type of assay: functional, cell-based. As to conditions: time 6.0 day.
Assay [38] deals with MM1.S. Briefly: Upregulation of SGK1 gene in human MM1.S cells at 1 uM for 6 days by. As to conditions: time 6.0 day. Type of assay: functional, cell-based.
Assay [39] concerns MM1.S. Nature of the assay: Upregulation of TP53I11 gene in human MM1.S cells at 1 uM for 6 days by. Type of assay: functional, cell-based. As to conditions: time 6.0 day.
The subject of assay [40] is MM1.S. Briefly: Upregulation of TP53I3 gene in human MM1.S cells at 1 uM for 6 days by. It counts as functional, cell-based. As to conditions: time 6.0 day.
Assay [41] deals with MM1.S. Nature of the assay: Upregulation of TTC39C gene in human MM1.S cells at 1 uM for 6 days by. It counts as functional, cell-based. The settings on record: time 6.0 day.
The test system of assay [42] is MM1.S. Briefly: Upregulation of ZG16B gene in human MM1.S cells at 1 uM for 6 days by. It counts as functional, cell-based. As to conditions: time 6.0 day.
Assay [43] deals with MM1.S. Briefly: Upregulation of ZNF862 gene in human MM1.S cells at 1 uM for 6 days by. Type of assay: functional, cell-based. As to conditions: time 6.0 day.
For assay [44], the system named is RPMI-8226. Briefly: Effect on human RPMI-8226 cells assessed as change in IRF4 mRNA level at 1 uM for 6 days by qRT-PCR analysis. The settings on record: time 6.0 day.

Active and inactive are the calls of the source. No cut-off for these calls is given here.

On to `CC(C)N(C[C@H]1O[C@@H](n2cnc3c(N)ncnc32)[C@H](O)[C@@H]1O)[C@H]1C[C@@H](CCc2nc3cc(C(C)(C)C)ccc3[nH]2)C1` [PINOMETOSTAT], for which the outcome in the assay on RPMI-8226 [1], in the assay on RPMI-8226 [2], in the assay with MM1.S [3] and with RPMI-8226 [4] was Active.
On to `CC(C)N(CCCNC(=O)Nc1ccc(C(C)(C)C)cc1)C[C@H]1O[C@@H](n2cc(Br)c3c(N)ncnc32)[C@H](O)[C@@H]1O`, for which the outcome in the assay with KMS-12-PE was inactive. The result in the assay on RPMI-8226 [5], with RPMI-8226 [6], with RPMI-8226 [7], in the assay on RPMI-8226 [8], with RPMI-8226 [9] and in the assay with RPMI-8226 [10] was Active. The outcome in the assay on RPMI-8226 [11], with RPMI-8226 [12], in the assay on RPMI-8226 [13], in the assay with RPMI-8226 [14], with RPMI-8226 [15] and in the assay with RPMI-8226 [16] was Active. Further, the result in the assay with RPMI-8226 [17], in the assay with RPMI-8226 [18], in the assay with RPMI-8226 [19], in the assay with RPMI-8226 [20], with RPMI-8226 [21] and with RPMI-8226 [22] was Active. Moreover, the result with RPMI-8226 [23], in the assay with RPMI-8226 [24], with MM1.S [25], with MM1.S [26], with MM1.S [27] and with MM1.S [28] was Active. Also, the result with MM1.S [29], in the assay with MM1.S [30], in the assay with MM1.S [31], with MM1.S [32], in the assay on MM1.S [33] and in the assay on MM1.S [34] was Active. Further, the result in the assay on MM1.S [35], in the assay with MM1.S [36], in the assay with MM1.S [37], in the assay with MM1.S [38], with MM1.S [39] and with MM1.S [40] was Active. Also, the result in the assay on MM1.S [41], with MM1.S [42], with MM1.S [43] and in the assay on RPMI-8226 [44] was Active.
